Assay results reported in ChEMBL document CHEMBL4312032, “Design and synthesis of α-phenoxy-N-sulfonylphenyl acetamides as Trypanosoma brucei Leucyl-tRNA synthetase inhibitors” (Eur J Med Chem, 2020).
Calls of active or inactive are those of the source. The rule behind the calls is not given here.

Assays:
[1] = Inhibition of Trypanosoma brucei LeuRS expressed in Escherichia coli BL21 (DE3)-RIPL cells assessed as decrease in [14C]-Leucine tRNA synthesis incubated for 20 mins in presence of [14C]leucine followed by incubation with ATP for 15 mins by liquid scintillation counting method
In short: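 T. brucei LeuRS was expressed in E. coli BL21(DE3)-RIPL. Reactions held 50 mM HEPES-KOH pH 7.8, 5 mM MgCl₂, 45 mM KCl, 1 mM DTT, 0.02% BSA, 0.4 mg/mL tRNA and [¹⁴C]leucine. They were preincubated 20 min at 37 °C without ATP, then run 15 min after adding 4 mM ATP. Three aliquots were spotted on filter paper and averaged for IC50.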

[2] = system: Trypanosoma brucei; test: Potency index, ratio of IC50 of 2-(4-bromo-2-chlorophenoxy)-N-(4-sulfamoylphenylcarbamothioyl)acetamide to IC50 of compound for inhibition of Trypanosoma brucei LeuRS expressed in Escherichia coli BL21 (DE3)-RIPL cells in presence of [14C]leucine incubated for 20 mins followed by incubation with ATP for 15 mins by liquid scintillation counting method
[3] = system: Trypanosoma brucei brucei; test: Antitrypanosomal activity against bloodstream form of Trypanosoma brucei brucei 221 assessed as parasite growth inhibition incubated for 72 hrs by resazurin staining based assay; assay type: functional, organism-based; conditions: Trypanosoma brucei, 221, 72 h
In short: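 Bloodstream-form T. b. brucei 221 kept in log phase in HMI-11 at 37 °C, 5% CO2, and seeded from a 2×10⁵/mL (2-fold) suspension. Compounds were serially diluted in DMSO and tested in triplicate for 72 h. Resazurin was then added for 5 h more. Fluorescence was read at ex 544/em 590 nm.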

[4] = system: Trypanosoma brucei brucei; test: Antitrypanosomal activity against bloodstream form of Trypanosoma brucei brucei 221 assessed as parasite growth inhibition at 22 uM incubated for 72 hrs by resazurin staining based assay; assay type: functional, organism-based

Structure (SMILES)	IC50 [1] [µM]	also measured
CC(C)C[C@H](N)C(=O)NS(=O)(=O)c1cccc(NC(=O)COc2ccccc2Cl)c1	5.69	–
CC(C)C[C@H](NC(=O)OCc1ccccc1)C(=O)NS(=O)(=O)c1ccc(NC(=O)COc2ccc(Br)cc2Cl)cc1	110	–
CCOC(=O)CC[C@H](N)C(=O)NS(=O)(=O)c1ccc(NC(=O)COc2ccc(Br)cc2Cl)cc1	> 1000	–
N[C@@H](Cc1ccccc1)C(=O)NS(=O)(=O)c1ccc(NC(=O)COc2ccc(Br)cc2Cl)cc1	> 1000	–
CC(C)(C)OC(=O)N[C@@H](Cc1ccccc1)C(=O)NS(=O)(=O)c1ccc(NC(=O)COc2ccc(Br)cc2Cl)cc1	281	–
CC(C)(C)OC(=O)N[C@@H](CCC(N)=O)C(=O)NS(=O)(=O)c1ccc(NC(=O)COc2ccc(Br)cc2Cl)cc1	685	–
NC(=O)CC[C@H](N)C(=O)NS(=O)(=O)c1ccc(NC(=O)COc2ccc(Br)cc2Cl)cc1	285	–
CC(C)C[C@H](N)C(=O)NS(=O)(=O)c1cccc(NC(=O)COc2ccc([N+](=O)[O-])cc2)c1	6.81	–
CC(C)(C)OC(=O)N[C@@H](CCC(=O)OCc1ccccc1)C(=O)NS(=O)(=O)c1ccc(NC(=O)COc2ccc(Br)cc2Cl)cc1	98	–
COc1ccc(OCC(=O)Nc2cccc(S(=O)(=O)NC(=O)[C@@H](N)CC(C)C)c2)cc1	3.58	–
CC(C)C[C@H](N)C(=O)NS(=O)(=O)c1cccc(NC(=O)COc2ccccc2)c1	5.51	–
CC(C)C[C@H](N)C(=O)NS(=O)(=O)c1cccc(NC(=O)COc2cccc(-c3ccccc3)c2)c1	0.7	Ratio IC50 [2]: 250
O=C(COc1ccc(Br)cc1Cl)Nc1ccc(S(=O)(=O)NC(=O)[C@H](Cc2ccccc2)NC(=O)OCc2ccccc2)cc1	116	–
COc1cccc(OCC(=O)Nc2cccc(S(=O)(=O)NC(=O)[C@@H](N)CC(C)C)c2)c1	2.68	–
CC(C)C[C@H](N)C(=O)NS(=O)(=O)c1cccc(NC(=O)COc2ccc(-c3ccccc3)cc2)c1	7.28	IC50 [3]: 33.3 µM; inhibition [4]: Active
NS(=O)(=O)c1ccc(NC(=S)NC(=O)COc2ccc(Br)cc2Cl)cc1	174	–
CC(C)C[C@H](NC(=O)OC(C)(C)C)C(=O)NS(=O)(=O)c1ccc(NC(=O)COc2ccc(Br)cc2Cl)cc1	404	–
NS(=O)(=O)c1ccc(NC(=O)COc2ccc(Br)cc2Cl)cc1	191	–
N[C@@H](CCC(=O)O)C(=O)NS(=O)(=O)c1ccc(NC(=O)COc2ccc(Br)cc2Cl)cc1	428	–
CC[C@H](C)[C@H](NC(=O)OC(C)(C)C)C(=O)NS(=O)(=O)c1ccc(NC(=O)COc2ccc(Br)cc2Cl)cc1	346	–
O=C(COc1ccc(Br)cc1Cl)Nc1ccc(S(=O)(=O)NC(=O)c2ccco2)cc1	251	–
CC(C)C[C@H](N)C(=O)NS(=O)(=O)c1ccc(NC(=O)COc2ccc(Br)cc2Cl)cc1	38.4	Ratio IC50 [2]: 5
CC[C@H](C)[C@H](N)C(=O)NS(=O)(=O)c1ccc(NC(=O)COc2ccc(Br)cc2Cl)cc1	> 1000	–
